Entries after “also recorded” stand apart in the source; their conditions may differ.
Key:
IL-1β = IL-1β level in supernatant of LPS-induced RAW264.7 cells; type: cell-based; settings: RAW264.7 cells supernatant, LPS 1 μg/mL, 1 μM, 48 h
Summary of the method: (§1)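 RAW264.7 cells were allowed to attach, then the medium was replaced with 1 μg/mL LPS plus test compound at final concentrations of 1, 10 and 100 μM, with DMSO used for solubilisation where needed. […] After 48 h culture, the supernatant was assayed for IL-1β, IL-6 and TNF-α. Values are means of three independent experiments, mean ± SD, compared by one-way ANOVA.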

TNF-α [1] = test: TNF-α level in supernatant of LPS-induced RAW264.7 cells; type: cell-based; settings: RAW264.7 cells supernatant, LPS 1 μg/mL, 1 μM, 48 h
Summary of the method: as §1

IL-6 [2] = test: IL-6 level in supernatant of LPS-induced RAW264.7 cells; type: cell-based; settings: RAW264.7 cells supernatant, LPS 1 μg/mL, 1 μM, 48 h
Summary of the method: as §1

TLR4 [3] = test: TLR4 protein expression in RAW264.7 cells by Western blot; type: cell-based; settings: LPS-induced RAW264.7 cells, 1 μM, 24 h, vs model group
Summary of the method: (§2)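 Lysis was in RIPA containing 1% PMSF on ice for 3–4 h, followed by centrifugation at 12000 rpm for 15 min. Supernatants were stored at −80 °C, and TLR4 and TNF-α protein were detected by Western blot.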

[4] = Pharmacokinetics in Sprague-Dawley rats; type: in vivo, rat; settings: for maximum concentration: SD rats; for half-life: male, Sprague-Dawley, rat, plasma
Summary of the method: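 Male SD rats (6–8 weeks) received test compound in 10% DMSO + 10% Solutol HS15 + 80% (20% HP-β-CD saline), either 20 mg/kg via foot dorsal vein or 100 mg/kg by oral gavage. Samples were kept on wet ice and spun at 2000g for 5 min at 4 °C within 15 min. Plasma was analysed by LC-MS/MS.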

TNF-α [5] = test: TNF-α mRNA expression in RAW264.7 cells by RT-PCR; type: cell-based; settings: LPS-induced RAW264.7 cells, 1 μM, 24 h, vs model group
NF-κB [6] = test: NF-κB protein expression in RAW264.7 cells by Western blot; type: cell-based; settings: LPS-induced RAW264.7 cells, 1 μM, 24 h, vs model group
TNF-α [7] = test: TNF-α protein expression in RAW264.7 cells by Western blot; type: cell-based; settings: LPS-induced RAW264.7 cells, 1 μM, 24 h, vs model group
Summary of the method: as §2

NF-κB [8] = test: NF-κB protein expression in RAW264.7 cells by immunofluorescence; type: cell-based; settings: LPS-induced RAW264.7 cells, 1 μM, 24 h, vs model group
TLR4 [9] = test: TLR4 mRNA expression in RAW264.7 cells by RT-PCR; type: cell-based; settings: LPS-induced RAW264.7 cells, 1 μM, 24 h, vs model group
IL-6 [10] = test: Rat CIA model, serum IL-6 concentration; type: in vivo; settings: CIA rats, 50 and 100 (mg/kg)/day oral, compared with model group
[11] = test system: CIA (collagen-induced arthritis) model; test: Rat CIA; type: in vivo; settings: for paw volume of rats: CIA rats, 15 days
TNF-α [12] = test: TNF-α protein expression in RAW264.7 cells by immunofluorescence; type: cell-based; settings: LPS-induced RAW264.7 cells, 1 μM, 24 h, vs model group
Summary of the method: (§3)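 They were PBS-washed, fixed in 4% fixative for 45 min, permeabilised with 0.25% Triton for 15 min and blocked with 5% BSA for 10 min. Staining used rabbit anti-mouse TLR4 or TNF-α (1:100, 4 °C overnight), FITC anti-rabbit (1:400, 37 °C, 30 min) and DAPI. Mean cell fluorescence was read by confocal microscopy.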

TNF-α [13] = test: Rat CIA model, serum TNF-α concentration; type: in vivo; settings: CIA rats, 50 and 100 (mg/kg)/day oral, compared with model group
TLR4 [14] = test: TLR4 protein expression in RAW264.7 cells by immunofluorescence; type: cell-based; settings: LPS-induced RAW264.7 cells, 1 μM, 24 h, vs model group
Summary of the method: as §3

NF-κB [15] = test: NF-κB mRNA expression in RAW264.7 cells by RT-PCR; type: cell-based; settings: LPS-induced RAW264.7 cells, 1 μM, 24 h, vs model group

For `CC(=O)CC(=O)C1CCCC1=O` (stereo not drawn) [Compound 3a, 1-(2-Oxocyclopentyl)butane-1,3-dione], the “Inflammatory factor IL-1β” value (IL-1β) was 512.0 ± 85.0 pg/L, the “Inflammatory factor TNF-α” value (TNF-α [1]) was 520.6 ± 54.6 pg/L and the “Inflammatory factor IL-6” value (IL-6 [2]) was 196.2 ± 14.3 pg/L.

In the case of `COC(=O)C1CCC(C(=O)CC(C)=O)C1=O` (stereo not drawn) [Compound 3g, Methyl 2-oxo-3-(3-oxobutanoyl)cyclopentane-1-carboxylate], the “Inflammatory factor IL-1β” value (IL-1β) is reported as 408.2 ± 69.1 pg/L, the “Inflammatory factor TNF-α” value (TNF-α [1]) is reported as 339.8 ± 49.2 pg/L and the “Inflammatory factor IL-6” value (IL-6 [2]) is reported as 170.3 ± 25.3 pg/L.

For `CCOC(=O)C1CCC(C(=O)CC(C)=O)C1=O` (stereo not drawn) [Compound 3h, Ethyl 2-oxo-3-(3-oxobutanoyl)cyclopentane-1-carboxylate], the “Inflammatory factor IL-1β” value (IL-1β) was 506.0 ± 65.1 pg/L, the “Inflammatory factor TNF-α” value (TNF-α [1]) was 524.7 ± 48.5 pg/L and the “Inflammatory factor IL-6” value (IL-6 [2]) was 197.4 ± 21.3 pg/L.

In the case of `CC(=O)CC(=O)C1CCC(C(C)=O)C1=O` (stereo not drawn) [Compound 3i, 1-(3-Acetyl-2-oxocyclopentyl)butane-1,3-dione], the “Inflammatory factor IL-1β” value (IL-1β) is reported as 558.4 ± 66.9 pg/L, the “Inflammatory factor TNF-α” value (TNF-α [1]) is reported as 424.5 ± 87.6 pg/L and the “Inflammatory factor IL-6” value (IL-6 [2]) is reported as 205.2 ± 25.9 pg/L.

For `CCCCCC1C(=O)C(C(=O)CC(C)=O)CC1CC(=O)OC` (stereo not drawn) [Compound 3j, Methyl 2-(3-oxo-4-(3-oxobutanoyl)-2-pentylcyclopentyl)acetate], the “Inflammatory factor IL-1β” value (IL-1β) was 488.8 ± 66.1 pg/L, the “Inflammatory factor TNF-α” value (TNF-α [1]) was 400.6 ± 60.2 pg/L and the “Inflammatory factor IL-6” value (IL-6 [2]) was 163.8 ± 25.9 pg/L.

In the case of `CC(=O)CC(=O)C1CC(C)C(=O)C1=O` (stereo not drawn) [Compound 3k, 3-Methyl-5-(3-oxobutanoyl) cyclopentane-1,2-dione], the “expression of TLR4 protein (Western blot)” value (TLR4 [3]) is reported as “significantly down-regulated”, the maximum concentration ([4]; intravenous dose 20 mg/kg) is reported as 1603 ng/mL and the maximum concentration ([4]; oral dose 100 mg/kg) is reported as 2014 ng/mL. The half-life ([4]; iv, 20 mg/kg) was 30 to 60 min, the half-life ([4]; po, 100 mg/kg) was 30 to 60 min and the “expression of TNF-α gene (RT-PCR)” value (TNF-α [5]) was “significant down-regulated”. For the same compound, the “expression of NF-κB protein (Western blot)” value (NF-κB [6]) was “significantly down-regulated”, the “Inflammatory factor IL-1β” value (IL-1β) was 278.6 ± 58.1 pg/L and the “expression of TNF-α protein (Western blot)” value (TNF-α [7]) was “significantly down-regulated”. The “expression of NF-κB protein (immunofluorescence)” value (NF-κB [8]) was “significantly down-regulated”, the “expression of TLR4 gene (RT-PCR)” value (TLR4 [9]) was “significant down-regulated” and the “serum IL-6 concentration” value (IL-6 [10]) was “decreased significantly and reached the normal level”. The “paw volume of rats” value ([11]; high dose 100 (mg/kg)/day oral) was “basically unchanged”, the “paw volume of rats” value ([11]; low dose 50 (mg/kg)/day oral) was “basically unchanged” and the “effect in collagen-induced arthritis model compared with methotrexate” value ([11]; administered orally) was “effects similar to those of methotrexate; also recorded: effect similar to that of the positive control group methotrexate”. For the same compound, the “expression of TNF-α protein (immunofluorescence)” value (TNF-α [12]) was “significantly down-regulated”, the “serum TNF-α concentration” value (TNF-α [13]) was “decreased significantly and reached the normal level” and the “expression of TLR4 protein (immunofluorescence)” value (TLR4 [14]) was “significantly down-regulated”. For the same compound, the “Inflammatory factor TNF-α” value (TNF-α [1]) was 217.8 ± 20.3 pg/L, the “expression of NF-κB gene (RT-PCR)” value (NF-κB [15]) was “significant down-regulated” and the “Inflammatory factor IL-6” value (IL-6 [2]) was 96.6 ± 9.8 pg/L.

With `CN(Cc1cnc2nc(N)nc(N)c2n1)c1ccc(C(=O)N[C@@H](CCC(=O)O)C(=O)O)cc1` [methotrexate, reference compound] the “expression of TLR4 protein (Western blot)” value (TLR4 [3]) was “significantly down-regulated”, the “expression of TNF-α gene (RT-PCR)” value (TNF-α [5]) was “significantly down-regulated” and the “Inflammatory factor IL-1β” value (IL-1β) was 337.6 ± 47.8 pg/L. For the same compound, the “expression of TNF-α protein (Western blot)” value (TNF-α [7]) was “significantly down-regulated”, the “expression of TLR4 gene (RT-PCR)” value (TLR4 [9]) was “significantly down-regulated” and the “expression of TNF-α protein (immunofluorescence)” value (TNF-α [12]) was “significantly down-regulated”. For the same compound, the “expression of TLR4 protein (immunofluorescence)” value (TLR4 [14]) was “significantly down-regulated”, the “Inflammatory factor TNF-α” value (TNF-α [1]) was 236.8 ± 18.7 pg/L and the “Inflammatory factor IL-6” value (IL-6 [2]) was 114.1 ± 2.8 pg/L.
